Results: ChEMBL document CHEMBL1126958, “Quinolinecarboxylic acids. 3. Synthesis and antibacterial evaluation of 2-substituted-7-oxo-2,3-dihydro-7H-pyrido[1,2,3-de] [1,4]benzothiazine-6-carboxylic acids related to rufloxacin” (J Med Chem, 1993)
Values after ≈ are worked out from the molar mass of the structure shown.

Experiments:
[1] = Urinary excretion in rat after 0-4 hours of oral administration at 50 mg/kg; type: ADME, organism-based; design: dose 50 mg/kg, route oral; conditions: urine
Method in brief: (§1)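 Fasted male Wistar rats, three per group, dosed orally at 50 mg/kg. Urine collected over 0-4, 4-8 and 8-24 h, diluted 1:100 in ultrapure water, then treated with water and 70% perchloric acid, vortexed and centrifuged. Supernatant analysed by HPLC with pH 2.8 KH2PO4/phosphoric acid mobile phase. Result given as % of administered dose excreted.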

[2] = Urinary excretion in rat after 4-8 hours of oral administration at 50 mg/kg; type: ADME, organism-based; design: dose 50 mg/kg, route oral; conditions: urine; method in brief: as §1
[3] = Urinary excretion in rat after 8-24 hours of oral administration at 50 mg/kg; type: ADME, organism-based; design: dose 50 mg/kg, route oral; conditions: urine; method in brief: as §1
[4] = Plasma concentration level in rat after 4 hours of oral administration at 50 mg/kg; type: ADME, organism-based; design: dose 50 mg/kg, route oral
Method in brief: (§2)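 Fasted male Wistar rats, three per group, single oral dose 50 mg/kg. Plasma taken at timed points, deproteinized with 70% perchloric acid, vortexed, centrifuged; supernatant analysed by HPLC, mobile-phase buffer 0.01 M KH2PO4 brought to pH 2.8 with phosphoric acid. Values as mean ± error over the group.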

[5] = Plasma concentration level in rat after 1 hour of oral administration at 50 mg/kg; type: ADME, organism-based; design: dose 50 mg/kg, route oral; method in brief: as §2
[6] = Plasma concentration level in rat after 15 hours of oral administration at 50 mg/kg; type: ADME, organism-based; design: dose 50 mg/kg, route oral; method in brief: as §2
Escherichia coli = assay: Minimal inhibitory concentration against Escherichia coli ISF 432 strain; type: functional
Method in brief: (§3)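 Agar dilution on TSA agar; compounds added by 2-fold dilution to melted medium at 50 °C just before pouring. Organisms stored at –80 °C, diluted in peptonated water to 1–2 × 10^7 CFU, applied with multipoint inoculator. MIC = lowest concentration preventing visible growth after 24 h at 35 °C.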

Enterobacter cloacae = assay: Minimal inhibitory concentration against Enterobacter cloacae OMNFI174 strain; type: functional; method in brief: as §3
Klebsiella pneumoniae = assay: Minimal inhibitory concentration against Klebsiella pneumoniae ATCC 10031 strain; type: functional; method in brief: as §3
Proteus vulgaris = assay: Minimal inhibitory concentration against Proteus vulgaris CNUR6 strain; type: functional; method in brief: as §3
Pseudomonas aeruginosa = assay: Minimal inhibitory concentration against Pseudomonas aeruginosa ATCC 9027 strain; type: functional; method in brief: as §3
[7] = Minimal inhibitory concentration against Shigella enteritidis strain; type: functional; method in brief: as §3
Enterococcus faecalis = assay: Minimal inhibitory concentration against Streptococcus faecalis LEP strain; type: functional; method in brief: as §3
Staphylococcus aureus = assay: Minimal inhibitory concentration against […] aureus ATCC 6538 strain; type: functional; method in brief: as §3

Row | SMILES | dose excreted [1] [%] | dose excreted [2] [%] | dose excreted [3] [%] | concentration at 4 h [4] [ng/mL] | concentration at 1 h [5] [ng/mL] | concentration at 15 h [6] [ng/mL] | MIC (Escherichia coli) [µg/mL] | MIC (Enterobacter cloacae) [µg/mL] | MIC (Klebsiella pneumoniae) [µg/mL] | MIC (Proteus vulgaris) [µg/mL] | MIC (Pseudomonas aeruginosa) [µg/mL] | MIC [7] [µg/mL] | MIC (Enterococcus faecalis) [µg/mL] | MIC (Staphylococcus aureus) [µg/mL]
1 | CN1CCN(c2c(F)cc3c(=O)c(C(=O)O)cn4c3c2SCC4)CC1 [RUFLOXACIN] | 2.18 | 10.5 | 15.6 | 4430 | 7740 | 410 | 0.25 (≈ 0.688 µM) | 2 (≈ 5.5 µM) | 0.12 (≈ 0.33 µM) | 4 (≈ 11 µM) | 8 (≈ 22 µM) | 2 (≈ 5.5 µM) | 16 (≈ 44 µM) | 1 (≈ 2.75 µM)
2 | CC1Cn2cc(C(=O)O)c(=O)c3cc(F)c(N4CCN(C=O)CC4)c(c32)S1 (stereo not drawn) |  |  |  |  |  |  | 0.5 (≈ 1.28 µM) | 1 (≈ 2.55 µM) | 0.5 (≈ 1.28 µM) | 64 (≈ 164 µM) | 32 (≈ 81.8 µM) | 1 (≈ 2.55 µM) | 64 (≈ 164 µM) | 16 (≈ 40.9 µM)
3 | CC1Cn2cc(C(=O)O)c(=O)c3cc(F)c(N4CCN(c5ccccn5)CC4)c(c32)S1 (stereo not drawn) |  |  |  |  |  |  | 1 (≈ 2.27 µM) | > 64 | 2 (≈ 4.54 µM) | > 64 | > 64 | > 64 | 2 (≈ 4.54 µM) | 0.5 (≈ 1.14 µM)
4 | CCNCC1CCN(c2c(F)cc3c(=O)c(C(=O)O)cn4c3c2SC(C)C4)C1 (stereo not drawn) |  |  |  |  |  |  | 0.25 (≈ 0.617 µM) | 8 (≈ 19.7 µM) | 0.25 (≈ 0.617 µM) | > 64 | > 64 | 8 (≈ 19.7 µM) | 16 (≈ 39.5 µM) | 4 (≈ 9.86 µM)
5 | CC1Cn2cc(C(=O)O)c(=O)c3cc(F)c(-n4ccnc4)c(c32)S1 (stereo not drawn) |  |  |  |  |  |  | 0.12 (≈ 0.347 µM) | 16 (≈ 46.3 µM) | 0.25 (≈ 0.724 µM) | > 64 | 64 (≈ 185 µM) | 4 (≈ 11.6 µM) | 32 (≈ 92.7 µM) | 16 (≈ 46.3 µM)
6 | CC1Cn2cc(C(=O)O)c(=O)c3cc(F)c(N4CCN(c5ccc(F)cc5)CC4)c(c32)S1 (stereo not drawn) |  |  |  |  |  |  | 8 (≈ 17.5 µM) | > 64 | > 64 | > 64 | > 64 | > 64 | 4 (≈ 8.74 µM) | 8 (≈ 17.5 µM)
7 | CC1CN(c2c(F)cc3c(=O)c(C(=O)O)cn4c3c2SC(C)C4)CC(C)N1 (stereo not drawn) |  |  |  |  |  |  | 0.25 (≈ 0.639 µM) | 4 (≈ 10.2 µM) | 0.25 (≈ 0.639 µM) | > 64 | 32 (≈ 81.7 µM) | 4 (≈ 10.2 µM) | 64 (≈ 163 µM) | 4 (≈ 10.2 µM)
8 | CC1Cn2cc(C(=O)O)c(=O)c3cc(F)c(N4CCNCC4)c(c32)S1 (stereo not drawn) | 0.37 | 1.92 | 3.12 |  |  |  | 0.25 (≈ 0.688 µM) | 16 (≈ 44 µM) | 2 (≈ 5.5 µM) | > 64 | 64 (≈ 176 µM) | 8 (≈ 22 µM) | > 64 | 8 (≈ 22 µM)
9 | CC1Cn2cc(C(=O)O)c(=O)c3cc(F)c(N4CCCC4)c(c32)S1 (stereo not drawn) |  |  |  |  |  |  | 0.25 (≈ 0.718 µM) | 16 (≈ 45.9 µM) | 2 (≈ 5.74 µM) | > 64 | > 64 | 16 (≈ 45.9 µM) | 32 (≈ 91.8 µM) | 2 (≈ 5.74 µM)
10 | CC1Cn2cc(C(=O)O)c(=O)c3cc(F)c(N4CCN(C)CC4)c(c32)S1 (stereo not drawn) | 1.5 | 2.59 | 5.17 | 7610 | 14100 | 270 | 0.25 (≈ 0.662 µM) | 4 (≈ 10.6 µM) | 0.25 (≈ 0.662 µM) | 32 (≈ 84.8 µM) | 16 (≈ 42.4 µM) | 2 (≈ 5.3 µM) | 32 (≈ 84.8 µM) | 1 (≈ 2.65 µM)
11 | CC1Cn2cc(C(=O)O)c(=O)c3cc(F)c(N4CCN(Cc5cccc(F)c5)CC4)c(c32)S1 (stereo not drawn) |  |  |  |  |  |  | 16 (≈ 33.9 µM) | > 64 | > 64 | > 64 | > 64 | > 64 | > 64 | 32 (≈ 67.9 µM)
